Square brackets hold non-standard residues; d marks the D form. Peptide text beside a SMILES is read from it. * marks the point of attachment. NMeA = CN[C@@H](C)C(=O)O; Pra = C#CC[C@H](N)C(=O)O; X2 = [N-]=[N+]=NCC*
Experiments:
[1] = Inhibition of XIAP BIR2 (124 to 240 residues) C202A/C213G mutant (unknown origin) incubated for 60 mins by biotinylated SMAC peptide Alpha-screen assay; set-up: species or system Homo sapiens
[2] = biological target: E3 ubiquitin-protein ligase XIAP (Homo sapiens, UniProt P98170); assay: Inhibition of XIAP BIR3 (241 to 356 residues) (unknown origin) incubated for 60 mins by fluoresceinated modified SMAC peptide based fluorescence polarization assay
BIR2 domain of XIAP = BIR2 domain of XIAP (Homo sapiens, UniProt P98170, C202A/C213G); assay: Inhibition of XIAP BIR2-3 (124 to 356 residues) C202A/C213G mutant (unknown origin) in human THP1 cells using fluoresceinated caspase-3 substrate by caspase-3 rescue assay; format: cell-based, THP-1
[3] = biological target: Baculoviral IAP repeat-containing protein 2 (Homo sapiens, UniProt Q13490); assay: Inhibition of cIAP1 BIR2-3 (154 to 352 residues) (unknown origin) fluoresceinated dimeric SMAC peptide based fluorescence polarization assay
MDA-MB-231 = assay: Antiproliferative activity against human MDA-MB-231 cells assessed as inhibition of cell proliferation after 72 hrs by MTS assay; format: functional, cell-based; conditions: MDA-MB-231, 72 h
[4] = Antiproliferative activity against human A875 cells assessed as inhibition of cell proliferation after 72 hrs by MTS assay; format: functional, cell-based; conditions: A875, 72 h
A549 = assay: Antiproliferative activity against human A549 cells assessed as inhibition of cell proliferation after 72 hrs by MTS assay; format: functional, cell-based; conditions: A549, 72 h
[5] = Half life in Balb/C mouse at 1 mg/kg, iv administered as single dose by LC-MS/MS method; format: ADME, organism-based; set-up: dose 1 mg/kg, route intravenous; conditions: in vivo
Method in brief: (§1)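 Mice received one intravenous dose, and parent compound levels in blood were monitored over time. Plasma pharmacokinetic parameters were derived from these concentration–time profiles.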

[6] = Mean residence time in Balb/C mouse at 1 mg/kg, iv administered as single dose by LC-MS/MS method; format: ADME, organism-based; set-up: dose 1 mg/kg, route intravenous; conditions: in vivo; method in brief: as §1
[7] = Volume of distribution at steady state in Balb/C mouse at 1 mg/kg, iv administered as single dose by LC-MS/MS method; format: ADME, organism-based; set-up: dose 1 mg/kg, route intravenous; conditions: in vivo, read-out: Vdss; method in brief: as §1
Mus musculus = assay: AUClast in Balb/C mouse at 1 mg/kg, iv administered as single dose by LC-MS/MS method; format: ADME, organism-based, Plasma; set-up: time 0 - last, dose 1 mg/kg, route intravenous; conditions: in vivo; method in brief: as §1

E3 ubiquitin-protein ligase XIAP, sequence (P98170 whole entry, looked up, the tested form may be a part): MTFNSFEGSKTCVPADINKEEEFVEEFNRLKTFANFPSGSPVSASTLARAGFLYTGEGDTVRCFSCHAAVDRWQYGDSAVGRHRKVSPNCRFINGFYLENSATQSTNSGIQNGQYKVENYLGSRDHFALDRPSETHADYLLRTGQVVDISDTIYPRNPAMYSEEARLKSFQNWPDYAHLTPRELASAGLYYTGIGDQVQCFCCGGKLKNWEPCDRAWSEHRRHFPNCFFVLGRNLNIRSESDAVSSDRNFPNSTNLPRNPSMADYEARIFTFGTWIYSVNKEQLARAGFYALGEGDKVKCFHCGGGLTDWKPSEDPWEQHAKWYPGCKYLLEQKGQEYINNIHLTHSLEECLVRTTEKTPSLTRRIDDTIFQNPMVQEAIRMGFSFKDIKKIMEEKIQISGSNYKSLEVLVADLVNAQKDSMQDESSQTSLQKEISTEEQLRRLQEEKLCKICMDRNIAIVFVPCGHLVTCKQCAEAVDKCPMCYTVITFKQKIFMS
BIR2 domain of XIAP, sequence (P98170 whole entry C202A/C213G, looked up, the tested form may be a part): as the sequence (P98170 whole entry, looked up, the tested form may be a part) above, with C202A, C213G counted along it
Baculoviral IAP repeat-containing protein 2, sequence (Q13490 whole entry, the tested form may be a part): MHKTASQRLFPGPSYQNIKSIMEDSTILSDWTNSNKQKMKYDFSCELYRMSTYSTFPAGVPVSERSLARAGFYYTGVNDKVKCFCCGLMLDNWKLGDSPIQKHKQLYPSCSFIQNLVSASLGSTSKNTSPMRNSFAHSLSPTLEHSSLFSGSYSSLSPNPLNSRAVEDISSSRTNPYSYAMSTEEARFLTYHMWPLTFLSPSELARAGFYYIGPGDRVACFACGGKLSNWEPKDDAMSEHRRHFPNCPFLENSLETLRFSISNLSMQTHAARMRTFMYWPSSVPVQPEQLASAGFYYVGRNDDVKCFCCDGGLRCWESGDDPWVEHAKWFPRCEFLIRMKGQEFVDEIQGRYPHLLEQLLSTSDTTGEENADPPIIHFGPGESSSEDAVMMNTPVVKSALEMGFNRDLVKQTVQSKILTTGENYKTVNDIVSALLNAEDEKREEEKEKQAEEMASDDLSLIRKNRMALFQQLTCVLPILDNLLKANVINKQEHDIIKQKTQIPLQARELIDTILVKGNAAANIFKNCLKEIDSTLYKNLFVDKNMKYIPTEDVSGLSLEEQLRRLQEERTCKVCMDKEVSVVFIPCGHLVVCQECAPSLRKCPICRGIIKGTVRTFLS

Structure (SMILES) | IC50 [1] | IC50 [2] | EC50 (BIR2 domain of XIAP) | IC50 [3] | IC50 (MDA-MB-231) | IC50 (A549) | half-life [5] | MRT [6] | Vd [7] | AUClast (Mus musculus) | IC50 [4]
CN[C@@H](C)C(=O)N[C@H](C(=O)N1C[C@@H]2C[C@H]1C(=O)N[C@@H](Cc1ccc3ccccc3c1)C(=O)N[C@H](C(=O)O)Cc1cn(nn1)[C@H]1C[C@@H](C(=O)N[C@@H](Cc3ccc4ccccc4c3)C(=O)N[C@H](C(=O)O)Cc3cn2nn3)N(C(=O)[C@@H](NC(=O)[C@H](C)NC)C(C)C)C1)C(C)C | 300 nM | 65 nM | 49 nM | 3 nM | 2010 nM | > 25000 nM | 9.6 min | 15 min | 0.18 L/kg | 1070 ng·h/mL | 6140 nM
CN[C@@H](C)C(=O)N[C@H](C(=O)N1C[C@@H]2C[C@H]1C(=O)N[C@@H](Cc1ccccc1)C(=O)N[C@H](C(=O)O)Cc1ccc(cc1)NC(=O)CCc1cn(nn1)[C@H]1C[C@@H](C(=O)N[C@@H](Cc3ccccc3)C(=O)N[C@H](C(=O)O)Cc3ccc(cc3)NC(=O)CCc3cn2nn3)N(C(=O)[C@@H](NC(=O)[C@H](C)NC)C(C)C)C1)C(C)C | 6 nM | 47 nM | 70 nM |  | 7900 nM | > 25000 nM |  |  |  |  | 
CN[C@@H](C)C(=O)N[C@H](C(=O)N1C[C@@H]2C[C@H]1C(=O)N[C@@H](Cc1ccc3ccccc3c1)C(=O)N[C@H](C(=O)O)Cc1ccc(cc1)OCc1cn(nn1)[C@H]1C[C@@H](C(=O)N[C@@H](Cc3ccc4ccccc4c3)C(=O)N[C@H](C(=O)O)Cc3ccc(cc3)OCc3cn2nn3)N(C(=O)[C@@H](NC(=O)[C@H](C)NC)C(C)C)C1)C(C)C | 333 nM | 40 nM | 59 nM |  | 82 nM | > 25000 nM |  |  |  |  | 218 nM
CN[C@@H](C)C(=O)N[C@H]1CCCCNC(=O)CCc2cn(nn2)CCOc2ccc(cc2)C[C@@H](C(=O)O)NC(=O)[C@H](Cc2ccccc2)NC(=O)[C@@H]2CCCN2C1=O | > 18800 nM | 1490 nM |  |  |  |  |  |  |  |  | 

Further lines, with some results ahead:

IC50 [1] | IC50 [2] | EC50 (BIR2 domain of XIAP) | IC50 [3] | IC50 (MDA-MB-231) | IC50 (A549) | half-life [5] | MRT [6] | Vd [7] | AUClast (Mus musculus) | Structure (SMILES) | IC50 [4]
4870 nM | 366 nM |  |  |  |  |  |  |  |  | CN[C@@H](C)C(=O)N[C@H]1Cc2ccc(cc2)OCc2cn(nn2)CCCOc2ccc(cc2)C[C@@H](C(=O)O)NC(=O)[C@H](Cc2ccccc2)NC(=O)[C@@H]2CCCN2C1=O | 
> 18800 nM | 1320 nM |  |  |  |  |  |  |  |  | CN[C@@H](C)C(=O)N[C@H]1Cc2cn(nn2)CCOc2ccc(cc2)C[C@@H](C(=O)O)NC(=O)[C@H](Cc2ccccc2)NC(=O)[C@@H]2CCCN2C1=O | 
540 nM | 180 nM |  |  |  |  |  |  |  |  | C#CC[C@H](NC(=O)[C@H](C)NC)C(=O)N1CCC[C@H]1C(=O)N[C@@H](Cc1ccccc1)C(=O)N[C@@H](Cc1ccc(OCCN=[N+]=[N-])cc1)C(=O)O (H-[NMeA][Pra]PFY(X2)-OH) | 
2270 nM | 235 nM |  |  |  |  |  |  |  |  | CN[C@@H](C)C(=O)N[C@H](C(=O)N1C[C@@H]2C[C@H]1C(=O)N[C@@H](Cc1ccc3ccccc3c1)C(=O)N[C@H](C(=O)O)Cc1ccc(cc1)OCc1cn2nn1)C1CCCCC1 | 
> 18800 nM | 1360 nM |  |  |  |  |  |  |  |  | CN[C@@H](C)C(=O)N[C@H]1CCCCNC(=O)CCc2cn(nn2)CCCC[C@@H](C(=O)O)NC(=O)[C@H](Cc2ccccc2)NC(=O)[C@@H]2CCCN2C1=O | 
219 nM | 29 nM | 34 nM |  | 197 nM | > 25000 nM |  |  |  |  | CN[C@@H](C)C(=O)N[C@H](C(=O)N1C[C@@H]2C[C@H]1C(=O)N[C@@H](Cc1cccc3ccccc13)C(=O)N[C@H](C(=O)O)Cc1ccc(cc1)OCc1cn(nn1)[C@H]1C[C@@H](C(=O)N[C@@H](Cc3cccc4ccccc34)C(=O)N[C@H](C(=O)O)Cc3ccc(cc3)OCc3cn2nn3)N(C(=O)[C@@H](NC(=O)[C@H](C)NC)C(C)C)C1)C(C)C | 422 nM
